Assays:
[1] = Cytotoxicity against human HEL cells assessed as morphological changes; assay type: cell-based
[2] = tested on: Human alphaherpesvirus 1; assay: Antiviral activity against thymidine kinase negative […] Herpes simplex virus-1 KOS infected in human HEL cells assessed as reduction in virus-induced cytopathogenicity; assay type: functional, organism-based; conditions: Human alphaherpesvirus 1, KOS
Method in brief: (§1)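 Confluent cell monolayers (Vero, HeLa, HEL or MDCK, as named in each line) were infected with 100 CCID50 of virus while exposed to a range of compound concentrations. Cytopathicity was scored once it was complete in untreated infected controls.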

[3] = tested on: Feline coronavirus; assay: Antiviral activity against Feline coronavirus infected in cat CRFK cells assessed as inhibition of virus-induced cytopathic effect by MTS assay; assay type: functional, organism-based; conditions: Alphacoronavirus 1, CRFK
[4] = tested on: Human alphaherpesvirus 2; assay: Antiviral activity against Herpes simplex virus-2 G infected in human HEL cells assessed as reduction in virus-induced cytopathogenicity; assay type: functional, organism-based; conditions: Human alphaherpesvirus 2, strain G; method in brief: as §1
[5] = tested on: Human alphaherpesvirus 1; assay: Antiviral activity against Herpes simplex virus-1 KOS infected in human HEL cells assessed as reduction in virus-induced cytopathogenicity; assay type: functional, organism-based; conditions: Human alphaherpesvirus 1, KOS; method in brief: as §1
[6] = tested on: Punta Toro virus; assay: Antiviral activity against Punta Toro virus infected in african green monkey Vero cells assessed as reduction in virus-induced cytopathogenicity; assay type: functional, organism-based; method in brief: as §1
[7] = tested on: Influenza A virus; assay: Antiviral activity against Influenza A virus H1N1 infected in MDCK cells assessed as reduction in virus-induced cytopathogenicity; assay type: functional, organism-based; method in brief: as §1
[8] = tested on: Vesicular stomatitis virus; assay: Antiviral activity against Vesicular stomatitis virus infected in human HEL cells assessed as reduction in virus-induced cytopathogenicity; assay type: functional, organism-based; method in brief: as §1
[9] = tested on: Felid alphaherpesvirus 1; assay: Antiviral activity against Feline Herpes virus infected in cat CRFK cells assessed as inhibition of virus-induced cytopathic effect by MTS assay; assay type: functional, organism-based; conditions: Felid alphaherpesvirus 1, CRFK
[10] = tested on: Sindbis virus; assay: Antiviral activity against Sindbis virus infected in african green monkey Vero cells assessed as reduction in virus-induced cytopathogenicity; assay type: functional, organism-based; method in brief: as §1
[11] = tested on: Vesicular stomatitis virus; assay: Antiviral activity against Vesicular stomatitis virus infected in human HeLa cells assessed as reduction in virus-induced cytopathogenicity; assay type: functional, organism-based; method in brief: as §1
[12] = Cytotoxicity against cat CRFK cells assessed as cell viability by MTS assay; assay type: cell-based, Felis catus
[13] = tested on: Cytomegalovirus; assay: Antiviral activity against Cytomegalovirus Davis infected in human HEL cells assessed as reduction in virus plaque formation; assay type: functional, organism-based; conditions: Human betaherpesvirus 5, Davis
Method in brief: (§2)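 Confluent HEL fibroblasts were inoculated with 100 PFU of CMV at graded compound concentrations. Plaques were counted once formation was complete in untreated infected controls.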

[14] = tested on: Coxsackievirus B4; assay: Antiviral activity against Coxsackievirus B4 infected in human HeLa cells assessed as reduction in virus-induced cytopathogenicity; assay type: functional, organism-based; conditions: Enterovirus B; method in brief: as §1
[15] = Cytotoxicity against MDCK cells assessed as morphological changes; assay type: cell-based, Canis lupus familiaris; conditions: dog
[16] = tested on: Respiratory syncytial virus; assay: Antiviral activity against Respiratory syncytial virus Long infected in human HeLa cells assessed as reduction in virus-induced cytopathogenicity; assay type: functional, organism-based; method in brief: as §1
[17] = tested on: Influenza A virus; assay: Antiviral activity against Influenza A virus […] infected in MDCK cells assessed as reduction in virus-induced cytopathogenicity; assay type: functional, organism-based; method in brief: as §1
[18] = tested on: Human respirovirus 3; assay: Antiviral activity against Parainfluenza virus 3 infected in african green monkey Vero cells assessed as reduction in virus-induced cytopathogenicity; assay type: functional, organism-based; conditions: Human respirovirus 3, Vero
Method in brief: (§3)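 Confluent Vero monolayers in 96-well plates were inoculated with 100 CCID50 of virus together with varying compound concentrations. Cytopathicity was scored once it was complete in untreated virus-infected control cultures.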

[19] = tested on: Human alphaherpesvirus 3; assay: Antiviral activity against thymidine kinase positive Varicella-zoster virus OKA infected in human HEL cells assessed as reduction in virus plaque formation; assay type: functional, cell-based, Human herpesvirus 3 strain Oka vaccine; conditions: Human alphaherpesvirus 3, OKA
Method in brief: (§4)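 Confluent HEL fibroblast cultures received 20 PFU of VZV together with varying compound concentrations. Plaque formation was read when it reached completion in untreated virus controls.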

[20] = tested on: Influenza B virus; assay: Antiviral activity against Influenza B virus infected in MDCK cells assessed as reduction in virus-induced cytopathogenicity; assay type: functional, organism-based; method in brief: as §1
[21] = tested on: Coxsackievirus B4; assay: Antiviral activity against Coxsackievirus B4 infected in african green monkey Vero cells assessed as reduction in virus-induced cytopathogenicity; assay type: functional, organism-based; conditions: Enterovirus B; method in brief: as §1
[22] = tested on: Human alphaherpesvirus 3; assay: Antiviral activity against thymidine kinase negative Varicella-zoster virus 07-1 infected in human HEL cells assessed as reduction in the virus plaque formation; assay type: functional, organism-based; conditions: Human alphaherpesvirus 3, 07-1, HEL; method in brief: as §4
[23] = tested on: Mammalian orthoreovirus 1; assay: Antiviral activity against Reovirus-1 infected in african green monkey Vero cells assessed as reduction in virus-induced cytopathogenicity; assay type: functional, organism-based; conditions: Mammalian orthoreovirus 1, Vero; method in brief: as §3
[24] = Cytotoxicity against african green monkey Vero cells assessed as morphological changes; assay type: cell-based; conditions: chlorocebus sabaeus
[25] = Cytotoxicity against human HeLa cells assessed as morphological changes; assay type: cell-based
[26] = tested on: Cytomegalovirus; assay: Antiviral activity against Cytomegalovirus AD-169 infected in human HEL cells assessed as reduction in virus plaque formation; assay type: functional, organism-based; conditions: Human betaherpesvirus 5, AD-169, HEL; method in brief: as §2

For `Nc1nc(CCc2ccccc2)c(Br)c(=O)[nH]1`, the MCC [1] was over 100 µM, the EC50 [2] was over 100 µM and the EC50 [3] was over 100 µM. The EC50 [4] was over 100 µM, the EC50 [5] was over 100 µM and the EC50 [6] was over 100 µM. The EC50 [7] was over 100 µM, the EC50 [8] was over 100 µM and the EC50 [9] was over 100 µM. The EC50 [10] was over 100 µM, the EC50 [11] was over 100 µM and the MCC [12] was over 100 µM. For the same molecule, the EC50 [13] was over 100 µM, the EC50 [14] was over 100 µM and the MCC [15] was over 100 µM. It also gave an EC50 [16] of over 100 µM, an EC50 [17] of over 100 µM and an EC50 [18] of over 100 µM. The EC50 [19] was over 100 µM, the EC50 [20] was over 100 µM and the EC50 [21] was over 100 µM. The EC50 [22] was over 100 µM, the EC50 [23] was over 100 µM and the MCC [24] was over 100 µM. It also gave an MCC [25] of over 100 µM and an EC50 [26] of over 100 µM.

`CC(C)(O)Cc1nc(N)[nH]c(=O)c1Br` gave an MCC [1] of over 100 µM, an EC50 [2] of over 100 µM and an EC50 [3] of over 100 µM. It also gave an EC50 [4] of over 100 µM, an EC50 [5] of over 100 µM and an EC50 [6] of over 100 µM. The EC50 [7] was over 100 µM, the EC50 [8] was over 100 µM and the EC50 [9] was over 100 µM. The EC50 [10] was over 100 µM, the EC50 [11] was 45 µM and the MCC [12] was over 100 µM. It also gave an EC50 [13] of over 100 µM, an EC50 [14] of over 100 µM and an MCC [15] of over 100 µM. It also gave an EC50 [16] of over 100 µM, an EC50 [17] of over 100 µM and an EC50 [18] of over 100 µM. It also gave an EC50 [19] of 100 µM, an EC50 [20] of over 100 µM and an EC50 [21] of over 100 µM. For the same molecule, the EC50 [22] was 79.5 µM, the EC50 [23] was over 100 µM and the MCC [24] was over 100 µM. The MCC [25] was over 100 µM and the EC50 [26] was 100 µM.

For `Nc1nc(CC(O)c2ccc(Cl)cc2)c(Br)c(=O)[nH]1` (stereo unspecified), the MCC [1] was over 100 µM, the EC50 [2] was over 100 µM and the EC50 [3] was over 100 µM. The EC50 [4] was over 100 µM, the EC50 [5] was over 100 µM and the EC50 [6] was over 100 µM. It also gave an EC50 [7] of over 100 µM, an EC50 [8] of over 100 µM and an EC50 [9] of over 100 µM. It also gave an EC50 [10] of over 100 µM, an EC50 [11] of 45 µM and an MCC [12] of over 100 µM. For the same molecule, the EC50 [13] was 100 µM, the EC50 [14] was over 100 µM and the MCC [15] was over 100 µM. It also gave an EC50 [16] of over 100 µM, an EC50 [17] of over 100 µM and an EC50 [18] of over 100 µM. The EC50 [19] was 100 µM, the EC50 [20] was over 100 µM and the EC50 [21] was over 100 µM. For the same molecule, the EC50 [22] was 100 µM, the EC50 [23] was over 100 µM and the MCC [24] was over 100 µM. It also gave an MCC [25] of over 100 µM and an EC50 [26] of 100 µM.

For `CCCCc1nc(N)[nH]c(=O)c1Br`, the MCC [1] was at least 100 µM, the EC50 [2] was over 100 µM and the EC50 [3] was over 100 µM. It also gave an EC50 [4] of over 100 µM, an EC50 [5] of over 100 µM and an EC50 [6] of over 100 µM. The EC50 [7] was over 100 µM, the EC50 [8] was over 100 µM and the EC50 [9] was over 100 µM. For the same molecule, the EC50 [10] was over 100 µM, the EC50 [11] was 10 µM and the MCC [12] was over 100 µM. The EC50 [13] was over 20 µM, the EC50 [14] was over 20 µM and the MCC [15] was over 100 µM. It also gave an EC50 [16] of over 20 µM, an EC50 [17] of over 100 µM and an EC50 [18] of over 100 µM. It also gave an EC50 [19] of over 20 µM, an EC50 [20] of over 100 µM and an EC50 [21] of over 100 µM. For the same molecule, the EC50 [22] was over 20 µM, the EC50 [23] was over 100 µM and the MCC [24] was over 100 µM. It also gave an MCC [25] of 100 µM and an EC50 [26] of over 20 µM.

In the case of `Nc1nc(CC(O)c2ccccc2C(F)(F)F)c(Br)c(=O)[nH]1` (stereo unspecified), the MCC [1] is reported as over 100 µM, the EC50 [2] is reported as over 100 µM and the EC50 [3] is reported as over 100 µM. The EC50 [4] was over 100 µM, the EC50 [5] was over 100 µM and the EC50 [6] was over 100 µM. For the same molecule, the EC50 [7] was over 100 µM, the EC50 [8] was over 100 µM and the EC50 [9] was over 100 µM. For the same molecule, the EC50 [10] was over 100 µM, the EC50 [11] was over 100 µM and the MCC [12] was over 100 µM. It also gave an EC50 [13] of over 100 µM, an EC50 [14] of over 100 µM and an MCC [15] of over 100 µM. The EC50 [16] was over 100 µM, the EC50 [17] was over 100 µM and the EC50 [18] was over 100 µM. It also gave an EC50 [19] of over 100 µM, an EC50 [20] of over 100 µM and an EC50 [21] of over 100 µM. For the same molecule, the EC50 [22] was over 100 µM, the EC50 [23] was over 100 µM and the MCC [24] was over 100 µM. It also gave an MCC [25] of over 100 µM and an EC50 [26] of over 100 µM.

Work on `Cc1cc(C)c(/C=C/c2nc(N)[nH]c(=O)c2Br)c(C)c1` yielded an MCC [1] of over 20 µM, an EC50 [2] of over 20 µM and an EC50 [3] of over 20 µM. The EC50 [4] was over 20 µM, the EC50 [5] was over 20 µM and the EC50 [6] was over 20 µM. For the same molecule, the EC50 [7] was over 20 µM, the EC50 [8] was over 20 µM and the EC50 [9] was 1.5 µM. For the same molecule, the EC50 [10] was over 20 µM, the EC50 [11] was over 20 µM and the MCC [12] was 58 µM. For the same molecule, the EC50 [13] was 8.9 µM, the EC50 [14] was over 20 µM and the MCC [15] was over 20 µM. It also gave an EC50 [16] of over 20 µM, an EC50 [17] of over 20 µM and an EC50 [18] of over 20 µM. The EC50 [19] was 2.5 µM, the EC50 [20] was over 20 µM and the EC50 [21] was over 20 µM. The EC50 [22] was 5.3 µM, the EC50 [23] was over 20 µM and the MCC [24] was 100 µM. For the same molecule, the MCC [25] was 100 µM and the EC50 [26] was 11 µM.

From ChEMBL document CHEMBL2417481, “Regioselective synthesis of 6-substituted-2-amino-5-bromo-4(3H)-pyrimidinones and evaluation of their antiviral activity” (Eur J Med Chem, 2013)
